Legend:
[1] = test system: L1210; test: Concentration required to inhibit proliferation of cultured lymphoid leukemia L1210 cells to 50% growth over 48 hours; type: functional, cell-based; conditions: Mus musculus, L1210, 48 h
Outline: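 Cultured lymphoid leukemia L1210 cells were exposed to agent for 48 h. IC50 is the micromolar concentration that holds proliferation to 50% growth.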

[2] = test system: P388; test: Compound was evaluated for antitumor activity against mice implanted with lymphatic leukemia P388 cells (10e6 tumor cells) after intraperitoneal administration of 200 mg/kg per injection (1-5 days); type: functional; conditions: Mus musculus, P388, ip
Outline: (§1)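 Mice implanted ip with 10⁶ lymphocytic leukemia P388 cells; drug given ip on days 1-5. Read-out is % increase in life span (% ILS) versus untreated controls, reported at the highest nontoxic dose tested.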

[3] = Compound's concentration required to inhibit proliferation of cultured KB cells to 50% growth during 48 hours.; type: functional, cell-based; conditions: Homo sapiens
[4] = test system: P388; test: Compound was evaluated for antitumor activity against mice implanted with lymphatic leukemia P388 cells (10e6 tumor cells) after intraperitoneal administration of 200 mg/kg per injection; type: functional; conditions: Mus musculus, P388, ip
[5] = test system: P388; test: Compound was evaluated for antitumor activity against mice implanted with lymphatic leukemia P388 cells (10e6 tumor cells) after intraperitoneal administration of 100 mg/kg per injection (1-5 days); type: functional; conditions: Mus musculus, P388, ip; outline: as §1
[6] = test system: P388; test: Compound was evaluated for antitumor activity against mice implanted with lymphatic leukemia P388 cells (10e6 tumor cells) after intraperitoneal administration of 50 mg/kg per injection (1-5 days); type: functional; conditions: Mus musculus, P388, ip; outline: as §1

Row | Compound | IC50 [1] | ILS at 200 mg/kg [2] | further results
1 | CCOC(=O)Nc1cc(NC(C)C(O)c2ccc3c(c2)OCO3)c([N+](=O)[O-])c(N)n1 (stereo not given) | 21 µM |  | 
2 | CCOC(=O)Nc1cc(NC(C)C(=O)Cc2ccccc2)c([N+](=O)[O-])c(N)n1 (stereo not given) | 10 µM | 10% | 
3 | CCOC(=O)Nc1cc(N)c([N+](=O)[O-])c(N)n1 |  |  | IC50 [3]: 48 µM; ILS at 200 mg/kg [4]: 0%
4 | CCOC(=O)Nc1cc(NC(CC)C(O)c2ccccc2)c([N+](=O)[O-])c(N)n1 (stereo not given) | 22 µM |  | 
5 | CCCCC(Nc1cc(NC(=O)OCC)nc(N)c1[N+](=O)[O-])C(C)=O (stereo not given) | 31 µM |  | 
6 | CCOC(=O)Nc1cc(NC(C)C(=O)c2ccc(O)cc2)c([N+](=O)[O-])c(N)n1 (stereo not given) | 1.2 µM |  | ILS at 100 mg/kg [5]: 71%
7 | CCOC(=O)Nc1cc(N[C@H](C)[C@@H](O)c2ccc(O)cc2)c([N+](=O)[O-])c(N)n1 | 23 µM | 0% | 
8 | CCOC(=O)Nc1cc(N[C@@H](C)[C@H](O)c2ccccc2)c(N)c(N)n1 | 1.3 µM |  | ILS at 50 mg/kg [6]: 36%
9 | CCOC(=O)Nc1cc(N[C@@H](C)[C@H](O)c2ccccc2)c([N+](=O)[O-])c(N)n1 | 7.8 µM | 53% | 
10 | COc1ccc(/C(=N/O)C(C)N)cc1 (stereo not given) | > 100 µM |  | 
11 | CCOC(=O)Nc1cc(N[C@H](C)[C@@H](O)c2ccccc2)c([N+](=O)[O-])c(N)n1 | 31 µM | 0% | 
12 | CCCCC(O)C(C)Nc1cc(NC(=O)OCC)nc(N)c1N (stereo not given) | 18 µM | 10% | 
13 | CCOC(=O)Nc1cc(N[C@H](C)[C@@H](O)c2ccc(O)cc2)c(N)c(N)n1 | 51 µM | 0% | 
14 | CCOC(=O)Nc1cc(NC(C)C(=O)c2ccc3c(c2)OCO3)c([N+](=O)[O-])c(N)n1 (stereo not given) | 69 µM |  | 
15 | CCOC(=O)Nc1cc(N[C@H](C)C(=O)c2ccccc2)c([N+](=O)[O-])c(N)n1 | 24 µM | 0% | 
16 | CCCCC(O)C(C)Nc1cc(NC(=O)OCC)nc(N)c1[N+](=O)[O-] (stereo not given) | 55 µM |  | 
17 | CCOC(=O)Nc1cc(NC(C)C(O)c2ccc(O)cc2)c([N+](=O)[O-])c(N)n1 (stereo not given) | 12 µM |  | 
18 | CCOC(=O)Nc1cc(NCCc2ccccc2)c(N)c(N)n1 |  |  | IC50 [3]: 75 µM
19 | CCCCC(Nc1cc(NC(=O)OCC)nc(N)c1[N+](=O)[O-])C(C)O (stereo not given) | 56 µM |  | 
20 | CCCCC(=O)C(C)Nc1cc(NC(=O)OCC)nc(N)c1[N+](=O)[O-] (stereo not given) | 54 µM |  | 

Source: ChEMBL document CHEMBL1126221, “Antimitotic agents: structure-activity studies with some pyridine derivatives” (J Med Chem, 1992)
